Measurements taken from ChEMBL document CHEMBL1155775, “Pharmacokinetics of the antiviral agent beta-D-2'-deoxy-2'-fluoro-2'-C-methylcytidine in rhesus monkeys” (Antimicrob Agents Chemother, 2007).
One block for each compound: values may come before it.

What was measured:
Hepatitis C virus = assay: Antiviral activity against HCV in human Huh7 cells by replicon based assay; type: functional, Hepacivirus hominis; details: Huh-7
HepG2 = assay: Cytotoxicity against human HepG2 cells; type: cell-based
[1] = Terminal half life in rhesus monkey at 33.3 mg/kg, po administered as single dose; type: ADME, organism-based, Macaca mulatta; design: dose 33.3 mg/kg, route oral; details: in vivo, read-out: beta t1/2 (converted)
How it was run: (§1)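 Three rhesus monkeys; single 33.3 mg/kg oral dose by gastric intubation in water, then after ≥4-week washout i.v. bolus via femoral vein in sterile normal saline; anesthetized (ketamine plus Telazol i.m.) for 4 h. Femoral venous blood at 0–24 h; serum by HPLC-UV 270 nm, 3TC internal standard. Noncompartmental analysis per animal and pooled; AUC by trapezoid extrapolated to infinity; F = AUCoral/AUCi.v.; MAT = MRToral − MRTi.v.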

[2] = Terminal half life in rhesus monkey at 33.3 mg/kg, iv administered as single dose; type: ADME, organism-based, Macaca mulatta; design: dose 33.3 mg/kg, route intravenous; details: in vivo, read-out: beta t1/2 (converted); how it was run: as §1
[3] = Tmax in rhesus monkey at 33.3 mg/kg, iv administered as single dose; type: ADME, organism-based, Macaca mulatta; design: dose 33.3 mg/kg, route intravenous; details: in vivo
How it was run: (§2)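 Three rhesus monkeys, anesthetised with ketamine plus tiletamine/zolazepam, received a single 33.3 mg/kg bolus in sterile normal saline via the femoral vein. Serum was acetonitrile-extracted with 3TC as internal standard and assayed by reverse-phase HPLC-UV at 270 nm. Peak concentration and its time were taken as observed; noncompartmental analysis.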

[4] = Cmax in rhesus monkey at 33.3 mg/kg, iv administered as single dose; type: ADME, organism-based, Macaca mulatta; design: dose 33.3 mg/kg, route intravenous; details: in vivo; how it was run: as §2
[5] = AUC in rhesus monkey at 33.3 mg/kg, iv administered as single dose; type: ADME, organism-based, Macaca mulatta; design: dose 33.3 mg/kg, route intravenous; details: plasma; how it was run: as §1
[6] = AUC in rhesus monkey at 33.3 mg/kg, po administered as single dose; type: ADME, organism-based, Macaca mulatta; design: dose 33.3 mg/kg, route oral; details: plasma; how it was run: as §1
Rhesus monkey [7] = assay: Apparent volume of distribution with respect to bioavailability in rhesus monkey at 33.3 mg/kg, iv administered as single dose; type: ADME, organism-based, Macaca mulatta; details: in vivo; how it was run: as §1
[8] = Apparent volume of distribution with respect to bioavailability in rhesus monkey at 33.3 mg/kg, po administered as single dose; type: ADME, organism-based, Macaca mulatta; details: in vivo, read-out: Vc/F; how it was run: as §1
[9] = Metabolic stability in human whole blood at 1000 dpm/pmol after 0.5 hrs at 37 degC; type: ADME, tissue-based; details: read-out: Stability
How it was run: (§3)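 3H-labeled nucleoside (10 μM, 1,000 dpm/pmol) incubated in human or monkey whole blood at 37°C for 0–48 h. Aliquots centrifuged, supernatant extracted with acetonitrile, dried, redissolved in water and run on ion-pairing reverse-phase C18 HPLC (ammonium acetate/tetrabutylammonium phosphate pH 7.0, methanol) to measure parent and deaminated product. Each time point in replicate.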

[10] = Metabolic stability in human whole blood at 1000 dpm/pmol after 1 hr at 37 degC; type: ADME, tissue-based; details: read-out: Stability; how it was run: as §3
[11] = Metabolic stability in human whole blood at 1000 dpm/pmol after 2 hrs at 37 degC; type: ADME, tissue-based; details: read-out: Stability; how it was run: as §3
[12] = Metabolic stability in human whole blood at 1000 dpm/pmol after 4 hrs at 37 degC; type: ADME, tissue-based; details: read-out: Stability; how it was run: as §3
[13] = Metabolic stability in human whole blood at 1000 dpm/pmol after 8 hrs at 37 degC; type: ADME, tissue-based; details: read-out: Stability; how it was run: as §3
[14] = Metabolic stability in human whole blood at 1000 dpm/pmol after 10 hrs at 37 degC; type: ADME, tissue-based; details: read-out: Stability; how it was run: as §3
[15] = Metabolic stability in human whole blood at 1000 dpm/pmol after 24 hrs at 37 degC; type: ADME, tissue-based; details: read-out: Stability; how it was run: as §3
[16] = Metabolic stability in human whole blood at 1000 dpm/pmol after 48 hrs at 37 degC; type: ADME, tissue-based; details: read-out: Stability; how it was run: as §3
[17] = Metabolic stability in rhesus monkey whole blood at 1000 dpm/pmol after 0.25 hrs at 37 degC; type: ADME, tissue-based, Macaca mulatta; details: read-out: Stability; how it was run: as §3
[18] = Metabolic stability in rhesus monkey whole blood at 1000 dpm/pmol after 0.5 hrs at 37 degC; type: ADME, tissue-based, Macaca mulatta; details: read-out: Stability; how it was run: as §3
[19] = Metabolic stability in rhesus monkey whole blood at 1000 dpm/pmol after 1 hr at 37 degC; type: ADME, tissue-based, Macaca mulatta; details: read-out: Stability; how it was run: as §3
[20] = Metabolic stability in rhesus monkey whole blood at 1000 dpm/pmol after 2 hrs at 37 degC; type: ADME, tissue-based, Macaca mulatta; details: read-out: Stability; how it was run: as §3
[21] = Metabolic stability in rhesus monkey whole blood at 1000 dpm/pmol after 4 hrs at 37 degC; type: ADME, tissue-based, Macaca mulatta; details: read-out: Stability; how it was run: as §3
[22] = Metabolic stability in rhesus monkey whole blood at 1000 dpm/pmol after 8 hrs at 37 degC; type: ADME, tissue-based, Macaca mulatta; details: read-out: Stability; how it was run: as §3
[23] = Metabolic stability in rhesus monkey whole blood at 1000 dpm/pmol after 10 hrs at 37 degC; type: ADME, tissue-based, Macaca mulatta; details: read-out: Stability; how it was run: as §3
[24] = Metabolic stability in rhesus monkey whole blood at 1000 dpm/pmol after 24 hrs at 37 degC; type: ADME, tissue-based, Macaca mulatta; details: read-out: Stability; how it was run: as §3
[25] = Metabolic stability in rhesus monkey whole blood at 1000 dpm/pmol after 48 hrs at 37 degC; type: ADME, tissue-based, Macaca mulatta; details: read-out: Stability; how it was run: as §3
[26] = Clearance in rhesus monkey at 33.3 mg/kg, po administered as single dose; type: ADME, organism-based, Macaca mulatta; design: dose 33.3 mg/kg, route oral; details: in vivo; how it was run: as §1
[27] = Stability in rhesus monkey urine at 33.3 mg/kg assessed as unchanged drug dose administered as single dose during 8 hrs; type: ADME, organism-based, Macaca mulatta; design: dose 33.3 mg/kg; details: read-out: Stability
How it was run: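 Catheterized rhesus monkeys given single 33.3 mg/kg oral or i.v. dose; urine collected in intervals over 0–8 h, kept on ice then frozen at −70°C; diluted 20-fold (oral) or 50-fold (i.v.), 3TC internal standard added, parent and deaminated uridine metabolite quantified by HPLC-UV 270 nm; percent of dose recovered.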

[28] = Apparent oral clearance in rhesus monkey at 33.3 mg/kg, po administered as single dose; type: ADME, organism-based, Macaca mulatta; design: dose 33.3 mg/kg, route oral; details: in vivo; how it was run: as §1
[29] = Mean residence time in rhesus monkey at 33.3 mg/kg, iv administered as single dose; type: ADME, organism-based, Macaca mulatta; design: dose 33.3 mg/kg, route intravenous; details: in vivo; how it was run: as §1
[30] = Mean residence time in rhesus monkey at 33.3 mg/kg, po administered as single dose; type: ADME, organism-based, Macaca mulatta; design: dose 33.3 mg/kg, route oral; details: in vivo; how it was run: as §1
[31] = Volume of distribution at steady state in rhesus monkey at 33.3 mg/kg, iv administered as single dose; type: ADME, organism-based, Macaca mulatta; design: dose 33.3 mg/kg, route intravenous; details: in vivo, read-out: Vdss; how it was run: as §1
[32] = Drug level in rhesus monkey cerebrospinal fluid at 33.3 mg/kg, iv administered as single dose after 1 hr; type: ADME, organism-based, Macaca mulatta; design: dose 33.3 mg/kg, route intravenous; details: read-out: Drug uptake
How it was run: (§4)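 Same three anesthetized rhesus monkeys given single 33.3 mg/kg oral (water, gastric intubation) or i.v. (saline, femoral vein) dose. CSF taken 1 h post-dose by cisternal or lumbar tap; 3TC internal standard added, analyzed by reverse-phase HPLC with UV detection at 270 nm against standards in water (0.1–25 μg/ml).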

[33] = Drug level in rhesus monkey cerebrospinal fluid at 33.3 mg/kg, po administered as single dose after 1 hr; type: ADME, organism-based, Macaca mulatta; design: dose 33.3 mg/kg, route oral; details: read-out: Drug uptake; how it was run: as §4
[34] = Drug level in rhesus monkey cerebrospinal fluid assessed as 2'-deoxy-2'-fluoro-2'-C-methyluridine level at 33.3 mg/kg, iv administered as single dose after 1 hr; type: ADME, organism-based, Macaca mulatta; design: dose 33.3 mg/kg, route intravenous; details: in vivo, read-out: Drug uptake; how it was run: as §4
Rhesus monkey [35] = assay: Mean absorption time in rhesus monkey at 33.3 mg/kg, po administered as single dose; type: ADME, organism-based, Macaca mulatta; design: dose 33.3 mg/kg, route oral; details: in vivo; how it was run: as §1
[36] = Oral bioavailability in rhesus monkey at 33.3 mg/kg, po administered as single dose; type: ADME, organism-based, Macaca mulatta; details: in vivo; how it was run: as §1
[37] = Metabolic stability in human whole blood at 1000 dpm/pmol after 0.25 hrs at 37 degC; type: ADME, tissue-based; details: read-out: Stability; how it was run: as §3
[38] = Clearance in rhesus monkey at 33.3 mg/kg, iv administered as single dose; details: in vivo
[39] = Metabolic stability in human whole blood assessed as 2'-deoxy-2'-fluoro-2'-C-methyluridine level at 1000 dpm/pmol after 24 hrs at 37 degC; type: ADME, tissue-based; how it was run: as §3
[40] = Metabolic stability in rhesus monkey whole blood assessed as 2'-deoxy-2'-fluoro-2'-C-methyluridine level at 1000 dpm/pmol after 24 hrs at 37 degC; type: ADME, tissue-based, Macaca mulatta; how it was run: as §3

SMILES: C[C@@]1(F)[C@H](O)[C@@H](CO)O[C@H]1n1ccc(N)nc1=O
- EC90 (Hepatitis C virus): 5.4 µM
- Activity (HepG2): > 100 µM
- half-life [1]: 5.64 h
- half-life [2]: 4.54 h
- Tmax [3]: 0.25 h
- Cmax [4]: 154000 nM
- AUC [5]: 235 µM·h
- AUC [6]: 44.1 µM·h
- Vc/F (Rhesus monkey [7]): 4.8 L/kg
- Vd/F [8]: 21.9 L/kg
- remaining at 0.5 h [9]: 100%
- remaining at 1 h [10]: 100%
- remaining at 2 h [11]: 100%
- remaining at 4 h [12]: 100%
- remaining at 8 h [13]: 100%
- remaining at 10 h [14]: 99.1%
- remaining at 24 h [15]: 95.1%
- remaining at 48 h [16]: 83.7%
- remaining at 0.25 h [17]: 100%
- remaining at 0.5 h [18]: 100%
- remaining at 1 h [19]: 100%
- remaining at 2 h [20]: 100%
- remaining at 4 h [21]: 100%
- remaining at 8 h [22]: 100%
- remaining at 10 h [23]: 97.2%
- remaining at 24 h [24]: 93.1%
- remaining at 48 h [25]: 80%
- CL/F [26]: 48 mL/min/kg
- dose excreted at 8 h [27]: 6%
- CL/F [28]: 48 mL/min/kg
- MRT [29]: 2.5 h
- MRT [30]: 7.11 h
- Vd [31]: 1.51 L/kg
- concentration at 1 h [32]: 3670 nM
- concentration at 1 h [33]: 280 nM
- concentration [34]: 1380 nM
- MAT (Rhesus monkey [35]): 4.61 h
- bioavailability [36]: 24%
- remaining at 0.25 h [37]: 100%
- clearance [38]: 10 mL/min/kg

- Stability [39]: 4.9%
- Stability [40]: 6.9%
SMILES: C[C@@]1(F)[C@H](O)[C@@H](CO)O[C@H]1n1ccc(=O)[nH]c1=O
